For assay [1], the target named is T1, 3',5'-cyclic-AMP phosphodiesterase 4B (Homo sapiens, UniProt Q07343). Description: Inhibition of PDE4B1 (unknown origin) expressed in sf9 cells using cAMP as substrate preincubated at 30 uM for 15 mins before substrate addition measured after 1 hr by luminescence assay. The essentials: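 His-tagged PDE4B1 was expressed in baculovirus-infected Sf9 cells (lysed 48 h post infection) and purified on Ni-NTA. 10 ng of enzyme was preincubated 15 min with compound or DMSO vehicle, then given cAMP substrate for 1 h. The reaction was stopped and detection reagent added for 10 min in the dark before reading luminescence. % inhibition = (RLU vehicle − RLU inhibitor)/RLU vehicle × 100, at a single screening concentration.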

For assay [2], the target named is T1, 3',5'-cyclic-AMP phosphodiesterase 4B. Description: Inhibition of PDE4B1 (unknown origin) expressed in sf9 cells using cAMP as substrate preincubated for 15 mins before substrate addition measured after 1 hr by luminescence assay. The essentials: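 Ni-NTA-purified His-tagged PDE4B1 from baculovirus-infected Sf9 cells was used at 10 ng per reaction. Enzyme was preincubated 15 min with compound (9 concentrations) or DMSO, then cAMP for 1 h. After stop solution and 10 min detection reagent in the dark, luminescence was read. % inhibition was taken versus vehicle RLU. IC50 came from nonlinear regression of the dose-response curve and is given as mean ± SD.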

SMILES strings stand for the structures.

T1 sequence (Q07343 whole entry): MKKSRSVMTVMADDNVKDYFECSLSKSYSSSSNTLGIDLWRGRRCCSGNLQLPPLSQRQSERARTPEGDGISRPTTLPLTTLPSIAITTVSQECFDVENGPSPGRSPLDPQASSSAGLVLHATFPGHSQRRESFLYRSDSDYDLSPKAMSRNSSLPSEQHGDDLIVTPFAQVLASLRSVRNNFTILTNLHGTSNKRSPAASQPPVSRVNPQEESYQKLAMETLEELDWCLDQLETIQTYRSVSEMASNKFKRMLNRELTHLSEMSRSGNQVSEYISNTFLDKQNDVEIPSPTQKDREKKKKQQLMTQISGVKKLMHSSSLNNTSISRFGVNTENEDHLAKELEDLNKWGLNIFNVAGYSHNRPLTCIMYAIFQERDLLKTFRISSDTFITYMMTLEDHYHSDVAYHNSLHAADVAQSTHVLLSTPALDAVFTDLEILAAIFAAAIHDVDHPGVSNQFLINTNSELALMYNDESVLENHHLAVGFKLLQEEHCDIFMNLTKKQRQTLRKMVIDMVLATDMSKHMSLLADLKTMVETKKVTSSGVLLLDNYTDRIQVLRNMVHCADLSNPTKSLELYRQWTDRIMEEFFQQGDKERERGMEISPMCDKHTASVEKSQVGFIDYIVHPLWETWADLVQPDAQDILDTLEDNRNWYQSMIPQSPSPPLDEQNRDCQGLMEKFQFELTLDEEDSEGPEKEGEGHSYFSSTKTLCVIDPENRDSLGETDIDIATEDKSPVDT

Consider `NS(=O)(=O)c1cc2c3c(c1)nc(-c1c(Cl)cccc1Cl)n3-c1ccccc1O2`, for which the inhibition (usually the percentage by which the read-out fell short of the control) in assay [1] was found to be 80.2%.

Regarding `NS(=O)(=O)c1cc2c3c(c1)nc(-c1ccccc1O)n3-c1ccccc1O2`, the inhibition in assay [1] was found to be 89.3%. In assay [2], the IC50 (usually the concentration at which inhibition is half-maximal) was 3.31 µM and the inhibition result is “Dose-dependent effect”.

Take `NS(=O)(=O)c1cc2c3c(c1)nc(-c1ccc(Cl)cc1)n3-c1ccccc1O2`: the inhibition in assay [1] stood at 80.3%.

`CCN(CC)c1ccc(-c2nc3cc(S(N)(=O)=O)cc4c3n2-c2ccccc2O4)c(O)c1` registered an inhibition in assay [1] of 19.7%.

`COc1cc(-c2nc3cc(S(N)(=O)=O)cc4c3n2-c2ccccc2O4)ccc1O` had an inhibition in assay [1] of 82.4%.

In assay [1], `NS(=O)(=O)c1cc2c3c(c1)nc(-c1cccc(O)c1)n3-c1ccccc1O2` yielded an inhibition of 87.6%.

`NS(=O)(=O)c1cc2c3c(c1)nc(-c1ccc(O)cc1)n3-c1ccccc1O2` showed an inhibition in assay [1] of 88.8%.

Regarding `NS(=O)(=O)c1cc2c3c(c1)nc(-c1ccccc1)n3-c1ccccc1O2`, in assay [1], the inhibition stood at 79.7%.

`NS(=O)(=O)c1cc2c3c(c1)nc(-c1cccc([N+](=O)[O-])c1)n3-c1ccccc1O2` gave an inhibition in assay [1] of 66.8%.

`COc1ccc(-c2nc3cc(S(N)(=O)=O)cc4c3n2-c2ccccc2O4)cc1` showed an inhibition in assay [1] of 66.5%.

For `NS(=O)(=O)c1cc2c3c(c1)nc(-c1cc(Br)ccc1F)n3-c1ccccc1O2`, the inhibition in assay [1] turned out to be 92.9%. For the same compound, in assay [2], the IC50 was 0.53 µM and the inhibition result was “Dose-dependent effect”.

`NS(=O)(=O)c1cc2c3c(c1)nc(-c1ccccc1Cl)n3-c1ccccc1O2` returned an inhibition in assay [1] of 76.3%.

As for `NS(=O)(=O)c1cc2c3c(c1)nc(-c1ccccc1Br)n3-c1ccccc1O2`, the inhibition in assay [1] is 81%.

As to `NS(=O)(=O)c1cc2c3c(c1)nc(-c1cccc(Br)c1)n3-c1ccccc1O2`, the inhibition is 89.7% in assay [1] and “Dose-dependent effect” in assay [2]. Moreover, the half-inhibitory concentration (IC50) in assay [2] amounted to 1.23 µM.

(Values after ChEMBL document CHEMBL2331491, “Novel imidazophenoxazine-4-sulfonamides: their synthesis and evaluation as potential inhibitors of PDE4” (Bioorg Med Chem, 2013).)
